# High-throughput results deposited in PubChem by several laboratories.
# FGF22 binding – binders of human FGF22 protein, primary screen, FGF22 synaptogenesis inhibitor project, biophysical, thermal shift, single point. Fibroblast growth factor 22 (Homo sapiens), Q9HCT0. recombinant FGF22 thermal shift, SYPRO orange fluorescence; percent of sucrose octasulfate shift, DMSO zero. activity (Tm shift, normalised), % at 9.99 µM. 340,000 tested, 1.5% active. AID 651658, 2012;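 active = mean Tm shift, scaled 0 neutral to 100 positive control, at about 1.3% or above, every replicate too, limit read from the data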
# Target sequence (Q9HCT0 whole entry, looked up): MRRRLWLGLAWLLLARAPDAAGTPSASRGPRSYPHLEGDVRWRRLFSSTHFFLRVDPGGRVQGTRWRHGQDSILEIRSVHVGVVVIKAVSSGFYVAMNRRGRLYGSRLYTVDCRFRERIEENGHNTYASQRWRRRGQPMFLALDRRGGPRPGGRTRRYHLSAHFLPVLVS
# Efflux pump mplx – inhibitors of Candida efflux pumps in yeast, primary screen, S. cerevisiae, Nile Red, multiplex; S. cerevisiae Candida pump triplex; inhibition, % at 10 µM; 330,000 tested, 0.44% active;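 active = plate passing quality check with inhibition over a set limit, or well fluorescence over plate mean plus 4 SD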;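 also: Nile Red retained in pooled yeast measured as flow cytometry median fluorescence; 0% = buffer negative control and 100% = Enniatin B positive control; higher means more Nile Red kept so more efflux inhibition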
# ASAP1 inh – inhibitors of human ASAP1 ArfGAP activity, primary screen, biochemical, fluorescence polarization. Arf-GAP with SH3 domain, ANK repeat and PH domain-containing protein 1 (Homo sapiens), …. ASAP1-stimulated ARF1 GTP hydrolysis, GDP FP detection. inhibition, % at 16.5 µM. 360,000 tested, 0.19% active. AID 624377, 2012; in the data active = inhibition above about 25%;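 also: 0% = vehicle with enzyme and substrate and 100% = no enzyme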
# Rtt109 Vps75 – inhibitors of C. albicans Rtt109/Vps75 HAT, primary screen, biochemical, ThioGlo CoA-SH fluorescence, plate reader | Histone acetyltransferase RTT109 (Candida albicans (strain SC5314 / ATCC MYA-2876)), … | purified Rtt109/Vps75, 4 h | inhibition, % at 34.9 µM | 330,000 tested, 0.16% active;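 active = inhibition of at least 50% in every replicate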
# ARFGAP1 inhibitor – inhibitors of rat ARFGAP1 GAP activity, primary screen, biochemical, fluorescence polarization, GDP tracer | ADP-ribosylation factor GTPase-activating protein 1 (Rattus norvegicus), Q62848 | Arfgap1-stimulated ARF1 GTP hydrolysis, GDP FP detection | inhibition, % at 16.5 µM | 360,000 tested, 0.26% active | AID 651572, 2012;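 active = inhibition above a per-plate limit, mean inhibition of low control wells plus 3 SD, cut at about 25% in these data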;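 also: 0% = DMSO wells with enzyme and 100% = wells lacking Arfgap1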
# Target sequence (Q62848 1-136 limits assumed): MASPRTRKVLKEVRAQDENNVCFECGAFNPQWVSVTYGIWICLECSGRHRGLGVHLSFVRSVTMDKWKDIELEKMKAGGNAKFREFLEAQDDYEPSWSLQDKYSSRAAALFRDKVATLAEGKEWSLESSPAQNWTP
#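 Material: truncated rat Arfgap1 GAP domain; Incubation: compound-enzyme preincubation 20 min, reaction 120 min, detection 60 min, 25 °C; Read-out: percent inhibition of Arfgap1-stimulated GTP hydrolysis; Technique: FP, GDP Alexa 633 tracer displaced from anti-GDP antibody, 620/688 nm; Controls: No-Arfgap1 wells (100%) versus DMSO full-reaction wells (0%); Replication: single well per compound.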
# * marks the source's active call; other numbers are inactive results; / = not tested or not shown. An excerpt weighted towards active compounds, which were near 1.9% of everything screened.
SMILES,FGF22 binding,Efflux pump mplx,ASAP1 inh,Rtt109 Vps75,ARFGAP1 inhibitor
CC(C)CN1CCN(Cc2ccc3ncccc3c2)CC1CCO (stereo unspecified),44*,0,3,6,3
CCCCNC(=O)C[C@@H]1C[C@@]2(C(=O)OCC)CCCC=C2N(Cc2ccc(Cl)cc2Cl)C1=O,0,/,3,/,-4
NC(=O)c1nn(-c2ccc(Cl)cc2Cl)c(=O)cc1O,44*,0,-5,-6,-5
CN(C)c1cc(-c2ccc(Br)cc2)oc(=O)c1Cl,0,0,-13,/,5
CC(=O)NC1=NN(C(C)=O)C(C)(CC(=O)OC(C)(C)C)S1 (stereo unspecified),43*,0,4,1,4
CCc1nnc(NC(=O)c2cc(OC)c(OC)cc2[N+](=O)[O-])s1,0,0,5,6,12
CC1CN(c2cc(=O)n(-c3ccc(Cl)cc3)c(=O)[nH]2)CC(C)O1 (stereo unspecified),0,/,-6,-2,-13
O=C(c1ccc(CSc2ccccc2)cc1)N1CCN(c2ccccc2)CC1,43*,0,-16,-11,-5
CC(=O)N1CCc2c(sc(NC(=O)c3ccc([N+](=O)[O-])o3)c2C(N)=O)C1,1,/,-5,/,27*
CC(=O)Nc1ccc(S(=O)(=O)N2CCN(c3nc(NC4CCCC4)c4ccccc4n3)CC2)cc1,/,0,18,0,39*
COc1cccc(SCc2noc(C(=O)NCc3ccccc3)c2C(=O)NCc2ccccc2)c1,0,0,-6,-16,-5
CN(C1=C(NC(=O)c2ccccc2)C(=O)c2ccccc2C1=O)C1CCS(=O)(=O)C1 (stereo unspecified),0,0,18,15,7
COc1ccc(C=C2C(=O)OC(C)(C)OC2=O)cc1OC,0,0,4,-9,-4
Cc1c(NC(=O)COC(=O)C2(c3ccccc3F)CCCC2)c(=O)n(-c2ccccc2)n1C,43*,0,1,5,-3
C=CCNC(=O)/C(C#N)=C/c1ccc2c(c1)OCCO2,43*,0,14,3,2
C/C=C/C(=O)OCC(=O)Nc1cc(OC)c([N+](=O)[O-])cc1C,0,0,-6,-1,0
C[C@@H]1CCCCO[C@@H](CN(C)CC2CCCCC2)[C@H](C)CN([C@H](C)CO)C(=O)c2cc(NC(=O)Nc3ccc4c(c3)OCO4)ccc2O1,1,/,/,/,/
COc1ccc(-n2nc(C(=O)NCC(=O)NCC3COc4ccccc4O3)c3ccccc3c2=O)c(OC)c1 (stereo unspecified),44*,0,-3,4,2
CCOC(=O)CNC(=O)N1CCCC(C(=O)c2ccc3c(c2)OCO3)C1 (stereo unspecified),43*,0,-7,/,2
O=C(O)CSCc1nc2ccccc2[nH]1,44*,0,12,-9,2
COc1cc(CCC(=O)OCC(=O)N(CC(C)C)C2CCS(=O)(=O)C2)cc(OC)c1OC (stereo unspecified),0,/,-2,-12,0
OCCNCCSc1ccc(Cl)cc1,43*,0,-4,3,7
O=C(CN(Cc1ccccc1Cl)S(=O)(=O)c1ccc(Cl)cc1)N/N=C/c1ccc(C(=O)O)cc1,1.5*,0,7,18,-4
CCC(C(=O)OCC(=O)Nc1c(C)n(C)n(-c2ccccc2)c1=O)c1ccccc1 (stereo unspecified),/,0,-12,1,4
CCOC(=O)[C@@H]1[C@H]2COc3ccccc3[C@@H]2N2C(=O)N(c3ccc(Cl)cc3)C(=O)[C@]12C,44*,0,11,1,14
SMILES,FGF22 binding,Efflux pump mplx,ASAP1 inh,Rtt109 Vps75,ARFGAP1 inhibitor
CCc1cccc2c(C(=O)C(F)(F)F)cn(CC(=O)N3CCOCC3)c12,43*,0,-9,-5,-8
O=C(COc1ccccc1)Nc1ccc(NC(=O)c2ccco2)cc1,44*,0,6,-14,-1
Cc1ccccc1/C=C/c1nc2ccccc2c(=O)[nH]1,0,0,10,-22,1
N#CCCn1cc(C(=O)Nc2ccc(C(=O)O)cc2)c(-c2cccs2)n1,1,0,10,/,3
CC1C(=O)N(Cc2cn(CCC3OCCCO3)nn2)CCS(=O)(=O)N1Cc1ccc(-c2ccc(Cl)cc2)cc1 (stereo unspecified),44*,/,6,/,12
Clc1nc(NCCN2CCOCC2)nc(NCc2ccccc2)n1,44*,0,2,-6,0
CCCCCCCC(=O)N/N=C(\C)c1ccc(N)cc1,/,0,/,/,/
